Sampled rows, rich in hits. Any-hit rate of the full collection: about 3.5%.
MrgX1 ag: agonists of human MrgX1 receptor; Q96LB2; B-score at 10 µM; MrgX1-HEK293 cells, Fluo-4 calcium fluorescence, agonist mode; active compounds read high; 310,000 tested, 0.44% active;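 active = calcium response B-score plate-corrected fluorescence ratio at least 3 library SD, with starting fluorescence B-score inside 5 SD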
Target sequence (Q96LB2 whole entry, looked up): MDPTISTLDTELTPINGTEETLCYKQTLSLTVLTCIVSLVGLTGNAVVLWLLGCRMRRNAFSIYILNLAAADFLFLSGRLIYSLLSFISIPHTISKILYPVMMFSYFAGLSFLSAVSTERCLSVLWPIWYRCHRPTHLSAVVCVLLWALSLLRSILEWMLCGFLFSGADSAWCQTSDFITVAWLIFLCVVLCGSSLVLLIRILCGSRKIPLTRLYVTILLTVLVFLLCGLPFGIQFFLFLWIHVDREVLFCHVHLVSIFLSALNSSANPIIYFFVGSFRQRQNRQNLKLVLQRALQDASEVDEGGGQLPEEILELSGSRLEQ
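Assay system: MrgX1-expressing HEK293 cells / Amount: fifteen thousand cells per well / Doses: test compound in the initial addition of three / Timing: cells plated overnight, dye loaded 0.5 h 37 °C, 0.5 h room temperature / Technique: kinetic calcium dye fluorescence, Fluo-4 NW / Control set: positive and negative controls per plate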
MrgX1 allo act: human MrgX1 positive allosteric modulation, primary screen; Q96LB2; MrgX1-HEK293, Fluo-4 calcium flux, FDSS; active compounds read high; B-score at 10 µM; 310,000 tested, 0.63% active; AID 588675;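 active = plate-corrected calcium response at least 3 library SD above typical, normal starting fluorescence, not activating the receptor alone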;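 note: compound read alongside a low EC10 to EC30 dose of BAM8-22 agonist; peak minus trough fluorescence over baseline measured at the second addition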
RGS4 inh: human RGS4 inhibition; P49798; HEK293 M3R/RGS4 inducible, Fluo-4 calcium flux; active compounds read high; triggered by carbachol at its EC20; B-score at 10 µM; 310,000 tested, 0.45% active; AID 463165;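 active = B-score, a plate-corrected calcium signal, over three deviations above library mean, with baseline fluorescence within five deviations of library mean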;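 note: RGS4 expression induced by doxycycline in cells with stable M3 receptor; B-score is computed from the integrated fluorescence ratio over baseline after carbachol; higher B-score means a larger calcium signal and so more RGS4 inhibition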
Target sequence (P49798 whole entry, looked up): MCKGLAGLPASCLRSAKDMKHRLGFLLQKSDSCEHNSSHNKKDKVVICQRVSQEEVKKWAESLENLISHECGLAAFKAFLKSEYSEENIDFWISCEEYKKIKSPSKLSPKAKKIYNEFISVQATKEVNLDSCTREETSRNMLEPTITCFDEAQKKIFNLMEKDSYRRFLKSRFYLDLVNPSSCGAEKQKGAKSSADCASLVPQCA
MrgX1 antag: antagonists of human MrgX1 receptor; AID 588676; B-score at 10 µM; 310,000 tested, 1.3% active; Q96LB2; MRGX1-HEK293 calcium flux, Fluo-4, BAM8-22 antagonism; active compounds read low;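 active = calcium-response B-score plate-corrected more than 3 library SD below zero, starting fluorescence within 5 deviations, no agonist response on first addition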;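 note: peak minus trough fluorescence over baseline after final BAM8-22 challenge near maximal dose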
RGS4 pot: RGS4 potentiation or activation | AID 463111 | HEK293 M3R/inducible RGS4, carbachol calcium flux Fluo4; active compounds read low | 310,000 tested, 0.92% active | B-score at 10 µM;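 active = B-score of the integrated calcium signal more than 4 SD below the library mean, with starting fluorescence not abnormally high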;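 note: negative B-score means reduced calcium response which marks RGS4 activation or potentiation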
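Also added: carbachol at ECmax as muscarinic agonist stimulus; Assay system: HEK293 cells with stable M3R and inducible RGS4; Timing: overnight RGS4 induction, 30 min dye load 37 °C, 20 min compound RT; Measured by: Fluo4-AM (2 µM) calcium-flux fluorescence, kinetic read.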
An asterisk follows results filed as active; i = inactive; . = no result given.

SMILES	MrgX1 ag	MrgX1 allo act	RGS4 inh	MrgX1 antag	RGS4 pot
COc1ccc(-n2c(C)cc(/C=C3/SC(=S)N(C)C3=O)c2C)cc1	i	i	i	i	i
Fc1ccc(NC(=S)Nc2ccc(F)c(Cl)c2)cc1Cl	i	i	i	-4.8*	i
CC(OC(=O)Cc1n[nH]c(=O)c2ccccc12)C(=O)Nc1ccc(F)cc1Cl (configuration not stated)	i	i	i	i	i
Cc1ccc(C)c(-c2cc(C(=O)Nc3cccc(C(=O)O)c3)c3ccccc3n2)c1	i	i	i	i	i
O=C(NC(Cc1ccccc1)C(=O)Oc1ccc2c(C(F)(F)F)cc(=O)oc2c1)OCc1ccccc1 (configuration not stated)	i	8.4*	i	i	i
N#CCCN(Cc1cccnc1)S(=O)(=O)c1ccc(S(=O)(=O)NC2CCCCC2)cc1	i	i	i	-5.6*	i
C=CCN(C(=O)C1=NN(C2CCS(=O)(=O)C2)C(=O)CC1)c1nc(-c2ccc([N+](=O)[O-])cc2)cs1 (configuration not stated)	i	i	i	i	i
COc1ccccc1OCC(=O)N/N=C/c1c(O)ccc2ccccc12	i	i	i	i	-7.6*
O=C(c1ccc2nc3ccccc3c(=O)n2c1)N1CCN(Cc2ccc3c(c2)OCO3)CC1	i	i	i	-9.6*	i
CCN1CCN(C(=O)C2CCN(Cc3nc(-c4cccc(Cl)c4)oc3C)CC2)CC1	i	i	i	i	i
CC(C)(C)CC(=O)Nc1ccc(-c2nnc3n2CCCCC3)cc1	i	i	i	i	i
CCOC(=O)c1c(C)n(C)c2ccc(O)c(CN3CCN(C)CC3)c12	i	i	i	i	i
O=[N+]([O-])c1ccc(/C=N/Nc2nc(NCc3ccccc3)nc(N3CCOCC3)n2)cc1	i	i	i	i	i
Cc1nn2c(-c3cccnc3)ccnc2c1-c1ccccc1	i	i	i	i	i
O=C(CSc1nc(-c2ccccc2)nn1C(=O)c1ccccc1)Nc1cccc([N+](=O)[O-])c1	i	i	i	-4.8*	i
CCCCN(C(=O)C1CC(=O)N(Cc2ccc(C)cc2)C1)c1c(N)n(CC(C)C)c(=O)[nH]c1=O (configuration not stated)	i	i	i	-7.2*	i
O=C(COc1ccc(Cl)cc1Cl)NNC(=S)NCc1ccco1	i	13*	i	i	-7.1*
O=c1c2ccccc2nc(SCc2ccccc2Cl)n1Cc1ccccc1	i	i	i	-6.8*	i
C/C(=N\NC(=S)NCc1ccccc1)c1ccco1	i	8.1*	i	i	i
COC(=O)c1cc(C(=O)Nn2cnnc2)cc([N+](=O)[O-])c1	i	i	i	i	i
COc1ccc(C)cc1NC(=O)Cn1c(=O)oc2ccccc21	i	i	i	i	i
Cc1ccc(S(=O)(=O)N2[C@@H](c3cccc(Cl)c3)C(C(=O)O)=CC[C@H]2c2ccc(C(C)C)cc2)cc1	i	i	.	i	.
CCC1CCCCN1S(=O)(=O)c1ccc(C(=O)Nc2nnc(-c3ccccc3Cl)o2)cc1 (configuration not stated)	38*	i	i	i	i
Cc1ccc(N2CCN(S(=O)(=O)c3ccc4c(c3)NC(=O)C(C)C(=O)N4)CC2C)cc1 (configuration not stated)	i	i	i	-7.6*	i
CC(C)Oc1cccc(C(=O)NC(=S)Nc2ccccc2)c1	i	i	i	i	i
SMILES	MrgX1 ag	MrgX1 allo act	RGS4 inh	MrgX1 antag	RGS4 pot
Cc1ccc(C(NC(=O)c2ccccc2)C(Cl)(Cl)Cl)cc1 (configuration not stated)	i	i	i	i	i
O=C(COC(=O)C12CC3CC(CC(C3)C1)C2)Nc1ccc([N+](=O)[O-])cc1Cl	i	i	i	-6.6*	i
CC(=O)c1ccc(N2CCN(C(=O)c3cc(-c4ccncc4)nc4ccc(Cl)cc34)CC2)cc1	i	i	i	i	-7.4*
Cc1cc(C(=O)COC(=O)c2ccc3c(c2)NC(=O)CS3)c(C)n1CCc1ccc(Cl)cc1	i	i	i	i	i
Cc1cc(C)c(C#N)c(SCCN2CCOCC2)n1	i	i	i	i	i
COc1ccc(C2CC(c3ccc(OC)cc3)n3nc(NS(C)(=O)=O)nc3N2)cc1 (configuration not stated)	i	i	i	i	i
CCn1c(CNC(=O)c2ccccc2F)nnc1SCc1nc2ccccc2c(=O)[nH]1	i	i	i	i	i
CCOC(=O)c1c(CSc2ccc(CC)cc2)oc2ccc(O)c(CN(C)C)c12	i	i	i	-5.9*	i
CC(=O)Oc1c(C)cc(Cl)cc1C(=O)Nc1ccc([N+](=O)[O-])cc1Cl	i	i	i	-5*	i
Cc1ccc2nc(-c3ccccc3)nc(SC(C)C(=O)NCc3cccs3)c2c1 (configuration not stated)	i	i	i	-7.3*	i
CSc1nnc2c(n1)[nH]c1c(C)cccc12	i	i	i	-4.7*	i
CN(C)c1nccc(N(Cc2ccccc2)Cc2ccccc2)c1C#N	i	i	i	i	-7*
CCCOc1ccc(NC(=O)c2c(-c3ccccc3)noc2C)cc1	i	i	i	i	i
CCCCn1c(N)c(N(CCOC)C(=O)c2ccc3c(c2)C(=O)N(c2cc(C)ccc2C)C3=O)c(=O)[nH]c1=O	i	12*	i	i	i
COc1ccc(CN(C)Cc2cc(=O)oc3cc(C)c(C(C)C)cc23)cc1OC	i	i	i	i	-7.1*
Clc1cccc(Cl)c1/C=C/c1nc2ccccc2[nH]1	i	7.7*	i	i	i
CCS(=O)(=O)N1Cc2ccccc2CC1C(=O)Nc1ccc(F)c(F)c1 (configuration not stated)	i	i	i	i	i
CC(=O)Nc1ccc(N/C(N)=N/c2nc(C)cc(C)n2)cc1	i	i	i	i	i
Nc1nc2ccc([N+](=O)[O-])cc2[nH]1	i	i	i	i	i
Cc1ccccc1C(=O)Nc1ccc2c(c1)nc(CCNC(=O)c1ccco1)n2C	i	i	i	i	i
Cc1cccc(NC(=O)C2CCN(C(=O)[C@@H]3Cc4ccccc4CN3)CC2)c1	i	i	i	i	i
CCN=c1scc(-c2ccccc2)n1/N=C/c1ccccn1	i	12*	i	i	i
COc1ccc(OC)c(CNc2ncc(-c3cccc([N+](=O)[O-])c3)n2C)c1	i	i	i	i	-7*
O=C(Nc1ccc(C(O)(C(F)(F)F)C(F)(F)F)cc1)c1ccc(Cl)c([N+](=O)[O-])c1	i	i	i	i	-8.8*
O=C(CN1C(=O)NC2(CCSC2)C1=O)NCc1ccccc1 (configuration not stated)	i	i	i	i	i
O=C(Nc1ccccc1)O[C@@H]1C[C@H]2CCC(=O)N3CC[C@@H](C1)[C@@H]23	i	i	i	i	i

Assay outcomes deposited in PubChem by Johns Hopkins Ion Channel Center.
